The term solubility denotes the dissolved amount per volume that the medium holds.

In brackets after ≈: the same amount, converted by molar mass. Activity calls are given as the source filed them. The rule behind the calls is not given here.

Here are results for eight compounds from ChEMBL document CHEMBL2311492, “Small molecule amides as potent ROR-γ selective modulators” (Bioorg Med Chem Lett, 2013).

Series [1] has as its target T1, Nuclear receptor ROR-gamma (Homo sapiens, UniProt P51449).
T1 sequence (P51449 whole entry): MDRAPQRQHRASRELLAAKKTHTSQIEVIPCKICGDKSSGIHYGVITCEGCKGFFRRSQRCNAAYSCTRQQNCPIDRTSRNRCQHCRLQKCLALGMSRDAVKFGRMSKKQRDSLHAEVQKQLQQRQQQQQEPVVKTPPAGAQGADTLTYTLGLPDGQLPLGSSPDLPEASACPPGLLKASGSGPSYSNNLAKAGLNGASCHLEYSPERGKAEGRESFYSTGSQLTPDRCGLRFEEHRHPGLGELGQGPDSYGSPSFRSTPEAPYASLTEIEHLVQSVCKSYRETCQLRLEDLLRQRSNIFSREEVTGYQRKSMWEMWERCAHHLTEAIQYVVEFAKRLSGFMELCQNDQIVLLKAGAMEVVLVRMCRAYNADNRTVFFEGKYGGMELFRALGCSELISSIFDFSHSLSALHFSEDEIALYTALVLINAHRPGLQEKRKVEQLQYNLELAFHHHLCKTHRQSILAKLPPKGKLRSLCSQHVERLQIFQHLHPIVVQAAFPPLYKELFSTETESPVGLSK
The series can be described thus: Displacement of [3H]-T0903017 from GST-tagged ROR-gamma (unknown origin) after 20 hrs. Background: Displacement assays read how much labelled ligand stays bound in the presence of the test substance.

For another series, the target named is Cytochrome P450 3A4 (Homo sapiens, UniProt P08684). Description: Inhibition of CYP3A4 (unknown origin) at 10 uM. The class given is ADME.
Chain of Cytochrome P450 3A4 (P08684 whole entry): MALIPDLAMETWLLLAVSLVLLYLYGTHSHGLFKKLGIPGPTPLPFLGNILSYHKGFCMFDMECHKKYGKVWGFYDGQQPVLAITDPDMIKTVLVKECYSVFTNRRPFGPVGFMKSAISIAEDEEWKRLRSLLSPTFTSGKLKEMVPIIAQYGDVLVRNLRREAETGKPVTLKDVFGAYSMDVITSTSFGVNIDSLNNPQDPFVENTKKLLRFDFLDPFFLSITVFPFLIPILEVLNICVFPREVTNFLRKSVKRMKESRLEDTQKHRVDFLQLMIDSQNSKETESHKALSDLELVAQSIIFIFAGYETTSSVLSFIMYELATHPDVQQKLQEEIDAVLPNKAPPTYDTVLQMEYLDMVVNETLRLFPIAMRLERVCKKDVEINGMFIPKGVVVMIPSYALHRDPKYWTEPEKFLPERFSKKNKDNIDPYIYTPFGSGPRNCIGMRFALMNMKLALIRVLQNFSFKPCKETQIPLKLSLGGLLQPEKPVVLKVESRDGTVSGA
The target in another series is T2, Cytochrome P450 1A2 (Homo sapiens, UniProt P05177).
T2 sequence (P05177 whole entry): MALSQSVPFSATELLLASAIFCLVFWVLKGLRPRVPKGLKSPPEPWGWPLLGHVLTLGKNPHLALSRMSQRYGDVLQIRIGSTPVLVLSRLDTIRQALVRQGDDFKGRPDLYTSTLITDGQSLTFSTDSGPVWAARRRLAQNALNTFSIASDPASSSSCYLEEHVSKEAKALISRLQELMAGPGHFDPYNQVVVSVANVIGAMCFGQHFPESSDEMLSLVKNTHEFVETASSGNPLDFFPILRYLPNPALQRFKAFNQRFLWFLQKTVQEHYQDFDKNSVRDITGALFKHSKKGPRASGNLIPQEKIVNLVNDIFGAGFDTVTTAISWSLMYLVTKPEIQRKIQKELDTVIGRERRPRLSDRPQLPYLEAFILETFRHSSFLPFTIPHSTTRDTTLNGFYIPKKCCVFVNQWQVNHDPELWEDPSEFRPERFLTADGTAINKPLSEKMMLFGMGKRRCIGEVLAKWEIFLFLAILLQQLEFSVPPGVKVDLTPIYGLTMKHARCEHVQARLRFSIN
The series can be described thus: Inhibition of CYP1A2 (unknown origin) at 10 uM. The format is ADME.

The target in another series is Cytochrome P450 2D6 (Homo sapiens, UniProt P10635). The series can be described thus: Inhibition of CYP2D6 (unknown origin) at 10 uM. The class given is ADME.
Chain of Cytochrome P450 2D6 (P10635 whole entry): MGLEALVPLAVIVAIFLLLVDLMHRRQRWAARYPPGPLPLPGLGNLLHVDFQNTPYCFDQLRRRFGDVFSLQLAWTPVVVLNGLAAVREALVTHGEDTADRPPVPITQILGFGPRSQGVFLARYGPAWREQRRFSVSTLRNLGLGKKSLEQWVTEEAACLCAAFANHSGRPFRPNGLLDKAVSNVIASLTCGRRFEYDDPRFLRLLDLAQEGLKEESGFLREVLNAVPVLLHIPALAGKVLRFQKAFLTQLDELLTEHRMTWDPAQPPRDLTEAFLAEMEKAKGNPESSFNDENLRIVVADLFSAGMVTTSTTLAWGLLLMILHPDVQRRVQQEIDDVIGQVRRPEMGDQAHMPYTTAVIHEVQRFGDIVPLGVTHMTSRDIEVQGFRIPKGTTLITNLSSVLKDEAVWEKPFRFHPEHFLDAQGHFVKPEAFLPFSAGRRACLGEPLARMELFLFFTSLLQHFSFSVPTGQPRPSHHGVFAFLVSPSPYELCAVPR
Series [2] in a line: Solubility of the compound in phosphate buffered saline at 100 uM at pH 7.4 after 20 hrs. As to conditions: buffer, pH 7.4, 20 h. The class given is physicochemical. A digest of the protocol: (§1)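 100 µM compound solutions shaken at room temperature for 20 hr in PBS pH 7.4 or sodium citrate buffer pH 5.0; dissolved concentration reported in µM.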
Series [3] is described as follows: Solubility of the compound in sodium citrate buffer at 100 uM at pH 5 after 20 hrs. The format is physicochemical. As to conditions: pH 5, 20 h. Put shortly: as §1
A further series has as its target Cytochrome P450 2C9 (Homo sapiens, UniProt P11712). Description: Inhibition of CYP2C9 (unknown origin) at 10 uM. The class given is ADME.
Series [4] deals with T3, Bile acid receptor (Homo sapiens) (UniProt Q96RI1).
T3 sequence (whole entry): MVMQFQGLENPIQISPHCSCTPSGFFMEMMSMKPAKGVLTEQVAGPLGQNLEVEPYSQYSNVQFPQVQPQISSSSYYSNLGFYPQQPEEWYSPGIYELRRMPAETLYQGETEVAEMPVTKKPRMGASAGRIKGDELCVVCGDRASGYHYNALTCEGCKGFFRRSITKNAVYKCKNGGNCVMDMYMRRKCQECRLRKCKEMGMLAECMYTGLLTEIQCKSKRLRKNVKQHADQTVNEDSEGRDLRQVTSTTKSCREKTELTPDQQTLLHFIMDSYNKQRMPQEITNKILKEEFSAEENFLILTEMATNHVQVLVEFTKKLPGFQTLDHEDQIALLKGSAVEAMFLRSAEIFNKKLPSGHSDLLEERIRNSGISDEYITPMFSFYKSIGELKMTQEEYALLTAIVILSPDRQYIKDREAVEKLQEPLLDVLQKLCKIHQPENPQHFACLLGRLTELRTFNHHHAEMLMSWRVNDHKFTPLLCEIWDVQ
Description: Modulation of FXR (unknown origin).

A short description of series [5]: Drug level in C57Bl6 mouse brain at 10 mg/kg, ip after 6 hrs. The format is ADME, organism-based. Details: dose 10 mg/kg, route intraperitoneal. As to conditions: read-out: Drug uptake.
The target of series [6] is T4, Oxysterols receptor LXR-alpha (Homo sapiens) (UniProt Q13133).
T4 sequence (whole entry): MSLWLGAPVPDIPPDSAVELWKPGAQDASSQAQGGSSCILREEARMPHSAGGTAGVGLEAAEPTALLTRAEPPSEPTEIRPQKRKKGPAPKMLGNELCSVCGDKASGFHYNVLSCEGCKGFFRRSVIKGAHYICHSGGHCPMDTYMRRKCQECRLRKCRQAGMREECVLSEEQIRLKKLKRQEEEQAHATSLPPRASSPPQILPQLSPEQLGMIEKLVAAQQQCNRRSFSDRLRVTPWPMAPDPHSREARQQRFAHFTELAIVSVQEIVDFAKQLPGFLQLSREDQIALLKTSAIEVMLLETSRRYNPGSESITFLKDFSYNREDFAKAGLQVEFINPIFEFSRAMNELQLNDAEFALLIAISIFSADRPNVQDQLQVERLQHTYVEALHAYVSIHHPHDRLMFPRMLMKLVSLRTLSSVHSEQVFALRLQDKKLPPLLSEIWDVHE
Description: Modulation of LXR-alpha (unknown origin).

The next series concerns Brain. The series can be described thus: Brain penetration in C57Bl6 mouse brain at 10 mg/kg, ip after 6 hrs. The class given is ADME, organism-based. On the set-up: dose 10 mg/kg, route intraperitoneal. As to conditions: in vivo.
Series [7] can be described thus: Plasma concentration in C57Bl6 mouse at 10 mg/kg, ip after 6 hrs. The class given is ADME, organism-based. Details: dose 10 mg/kg, route intraperitoneal.

Chain of Cytochrome P450 2C9 (P11712 whole entry): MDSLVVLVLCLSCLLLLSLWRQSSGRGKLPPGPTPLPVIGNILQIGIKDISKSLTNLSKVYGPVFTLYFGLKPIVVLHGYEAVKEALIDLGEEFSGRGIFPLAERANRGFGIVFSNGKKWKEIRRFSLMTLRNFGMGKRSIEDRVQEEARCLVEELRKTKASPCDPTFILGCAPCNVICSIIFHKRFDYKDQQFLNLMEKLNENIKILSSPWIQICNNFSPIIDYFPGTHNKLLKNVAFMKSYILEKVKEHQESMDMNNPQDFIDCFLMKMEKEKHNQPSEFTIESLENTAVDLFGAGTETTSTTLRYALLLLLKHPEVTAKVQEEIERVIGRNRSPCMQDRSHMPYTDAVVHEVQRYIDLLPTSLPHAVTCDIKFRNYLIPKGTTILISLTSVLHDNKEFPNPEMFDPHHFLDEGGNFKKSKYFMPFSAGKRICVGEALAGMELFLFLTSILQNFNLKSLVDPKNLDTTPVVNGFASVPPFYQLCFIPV

For `COc1ccc(C(CC(=O)N2CCCCC2)c2c(O)cc(OC)cc2OC)cc1` (stereo not drawn), the IC50 result in [1] is “Not Active”.
As to `COc1ccc(C(CC(=O)NC2CCCC2)c2c(O)cc(OC)cc2OC)cc1` (stereo not drawn), in [1], the IC50 result is on record as “Not Active”.
The same measure, in the same setting: the entry for `COc1ccc(C(CC(=O)N2CCCC2)c2c(O)cc(OC)cc2OC)cc1` (stereo not drawn) is “Not Active”; for `COc1ccc(C(CC(=O)NCc2ccccc2)c2c(O)cc(OC)cc2OC)cc1` (stereo not drawn) it is “Not Active”.
In the case of `COc1cc(O)c(C(CC(=O)N2CC(C)CC(C)C2)c2ccccc2OC)c(OC)c1` (stereo not drawn), the “inhibition (INH)” value is on record as 70% against Cytochrome P450 3A4, -22% against Cytochrome P450 1A2, -11% against Cytochrome P450 2D6 and 53% against Cytochrome P450 2C9. Besides, the solubility in series [2] amounted to 12.7 µM (≈ 5.43 µg/mL); in [3], 6 µM (≈ 2.57 µg/mL).
`COc1cc(O)c(C(CC(=O)N2CC(C)CC(C)C2)c2ccc3c(c2)OCO3)c(OC)c1` (stereo not drawn): the “inhibition (INH)” value on Cytochrome P450 3A4 was determined as 97%; against Cytochrome P450 1A2, 3%; against Cytochrome P450 2D6, 15%; against Cytochrome P450 2C9, 92%. Besides, the result in series [4] and in [6] was inactive. Further, the concentration at 6 h is 780 nM in [5] and 300 nM in [7]. Besides, the solubility stood at 15.6 µM (≈ 6.89 µg/mL) in series [2] and 15.2 µM (≈ 6.71 µg/mL) in series [3]. Also, in the series with Brain, the Drug uptake amounted to 260%.
On to `COc1ccc(C(CC(=O)N2CCOCC2)c2c(O)cc(OC)cc2OC)cc1` (stereo not drawn), for which the IC50 entry in series [1] is reported as “Not Active”.
Consider `COc1ccc(C(CC(=O)N2CC(C)CC(C)C2)c2c(O)cc(OC)cc2OC)cc1` (stereo not drawn), for which the “inhibition (INH)” value is 75% on Cytochrome P450 3A4, 4% on Cytochrome P450 1A2, -7% against Cytochrome P450 2D6 and 65% against Cytochrome P450 2C9. Also, the solubility in [2] stood at 18 µM (≈ 7.7 µg/mL); in [3] it was 19.5 µM (≈ 8.34 µg/mL).
